Measurements: PMC11809490 (RSC Advances, 2025)

What was measured:
Type in all cases: cell-based, human
C4-2 = assay: MTT assay, cytotoxicity; settings: Homo sapiens, C4-2, 48 h, read-out: IC50 C4-2, MTT, 48 h treatment, 0.1-40 μM
PC3 = assay: MTT assay, cytotoxicity; settings: Homo sapiens, PC-3, 48 h, read-out: IC50 PC3
Method in brief: (§1)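 Cells in medium with 10% FBS, streptomycin and penicillin; 5000 cells per well. After 12 h, test compounds added at 0.1–40 μM, with 0.1% DMSO as vehicle, for 48 h. Then serum-free medium and MTT (5 mg mL−1) at 4:1 for 4 h at 37 °C. Formazan dissolved in DMSO, absorbance at 570 nm, normalized to DMSO control. IC50 from sigmoidal variable-slope nonlinear regression.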

HEK293 = assay: MTT assay, cytotoxicity to normal cells; settings: Homo sapiens, HEK293, 48 h, read-out: IC50 HEK293
Method in brief: as §1

22Rv1 = assay: MTT assay, cytotoxicity; settings: Homo sapiens, 22Rv1, 48 h, read-out: IC50 22Rv1
Method in brief: as §1

MCF7 = assay: MTT assay, cytotoxicity; settings: Homo sapiens, MCF7, 48 h, read-out: IC50 MCF7
Method in brief: as §1

[1] = tested on: prostate, breast, epithelial cancer cells; assay: MTT assay, all tested cancer cell lines together
Method in brief: as §1

Compound | IC50 (C4-2) [µM] | IC50 (PC3) [µM] | IC50 (HEK293) [µM] | IC50 (22Rv1) [µM] | IC50 (MCF7) [µM] | cytotoxicity against the tested cancer cells, in words (SAR) [1]
CCn1cc(/C=C(\C#N)C(=O)c2c[nH]c3ccccc23)c2ccccc21 [21a, (E)-3-(1-Ethyl-1H-indol-3-yl)-2-(1H-indole-3-carbonyl)acrylonitrile] | 3.9 | 13 | > 40 | > 40 | 10.2 | –
N#CC(=Cc1cn(Cc2ccc(Cl)cc2)c2ccccc12)C(=O)c1c[nH]c2ccccc12 [21b, 3-(1-(4-Chlorobenzyl)-1H-indol-3-yl)-2-(1H-indole-3-carbonyl)acrylonitrile] | 13.5 | 10.6 | 40 | 21.5 | 6.9 | moderate activity
COc1ccc2[nH]cc(C(=O)C(C#N)=Cc3cn(C)c4ccccc34)c2c1 [21c, 2-(5-Methoxy-1H-indole-3-carbonyl)-3-(1-methyl-1H-indol-3-yl)acrylonitrile] | 7.5 | 15.5 | > 40 | 1.23 | 25.3 | –
CCn1cc(C=C(C#N)C(=O)c2c[nH]c3ccc(OC)cc23)c2ccccc21 [21d, 3-(1-Ethyl-1H-indol-3-yl)-2-(5-methoxy-1H-indole-3-carbonyl)acrylonitrile] | 8 | > 40 | 39.2 | 25 | 10.9 | –
COc1ccc2c(C(=O)C(C#N)=Cc3cn(C)c4ccccc34)c[nH]c2c1 [21e, 2-(6-Methoxy-1H-indole-3-carbonyl)-3-(1-methyl-1H-indol-3-yl)acrylonitrile] | 15.7 | 7.61 | > 40 | 28 | 12.5 | reduced activity
CCn1cc(C=C(C#N)C(=O)c2c[nH]c3cc(OC)ccc23)c2ccccc21 [21f, 3-(1-Ethyl-1H-indol-3-yl)-2-(6-methoxy-1H-indole-3-carbonyl)acrylonitrile] | 12.5 | 24 | 40 | > 40 | 37 | reduced activity
COc1ccc2c(C(=O)C(C#N)=Cc3cn(Cc4ccc(Cl)cc4)c4ccccc34)c[nH]c2c1 [21g, 3-(1-(4-Chlorobenzyl)-1H-indol-3-yl)-2-(6-methoxy-1H-indole-3-carbonyl)acrylonitrile] | 13.3 | 14.3 | > 40 | 34 | 10.5 | reduced activity
CCOc1ccc2[nH]cc(C(=O)C(C#N)=Cc3cn(C)c4ccccc34)c2c1 [21h, 2-(5-Ethoxy-1H-indole-3-carbonyl)-3-(1-methyl-1H-indol-3-yl)acrylonitrile] | 10 | 27.3 | 40 | 5.23 | 16.8 | significantly enhanced cytotoxicity
CCOc1ccc2[nH]cc(C(=O)C(C#N)=Cc3cn(CC)c4ccccc34)c2c1 [21i, 2-(5-Ethoxy-1H-indole-3-carbonyl)-3-(1-ethyl-1H-indol-3-yl)acrylonitrile] | 2.2 | 2.63 | > 40 | 8.9 | 7.38 | significantly enhanced cytotoxicity
CCCOc1ccc2[nH]cc(C(=O)C(C#N)=Cc3cn(C)c4ccccc34)c2c1 [21k, 3-(1-Methyl-1H-indol-3-yl)-2-(5-propoxy-1H-indole-3-carbonyl)acrylonitrile] | 13.8 | 16.1 | 39.8 | 28 | 18.6 | –
COc1cc2[nH]cc(C(=O)C(C#N)=Cc3cn(C)c4ccccc34)c2cc1OC [21n, 2-(5,6-Dimethoxy-1H-indole-3-carbonyl)-3-(1-methyl-1H-indol-3-yl)acrylonitrile] | 1.02 | 7.1 | > 40 | 20.5 | 5.61 | improved the selectivity against prostate cancer cell lines
